Measurements pooled from the literature.
Each line is one published result; the experiments were not run side by side.
Target: Serine/threonine-protein kinase PLK2 (PLK2, Homo sapiens, UniProt Q9NYY3)

Structure (SMILES)	observed	mode	method	concentration	endpoint	result
CCCS(=O)(=O)Nc1ccc(F)c(C(=O)c2c[nH]c3ncc(-c4ccc(Cl)cc4)cc23)c1F	enzyme activity	inhibitor	–	1 µM	inhibition	< 10%
O=C(Nc1cnn(-c2csc(C(=O)NC3COC3)c2)c1)Nc1ccccc1Cl	enzyme activity	inhibitor	–	5 µM	remaining activity	86%
Cc1ccc(Nc2nccc(N(C)c3ccc4c(C)n(C)nc4c3)n2)cc1S(N)(=O)=O	enzyme activity	inhibitor	–	0.3 µM	inhibition	-15%
C[C@H](c1ccnc(Nc2nc3ccc(-c4cc(N(C)C)ncn4)cc3[nH]2)c1)N1CCN(C(=O)CC(F)(F)F)CC1	cell-free assay	–	competition with immobilised ligand	0.1 µM	remaining binding	100%
N[C@@H]1CCN(c2nccc(-c3cnn4ncccc34)n2)C1	binding	–	–	1 µM	remaining binding	100%
CCCCN(CCCC)C(=O)CN1C[C@H](c2cc(OC)c3c(c2)OCO3)[C@@H](C(=O)O)[C@@H]1CC(C)(C)CCC	cell-free assay	–	competition with immobilised ligand	1 µM	remaining binding	67.1%
N#CCCc1ccc2c(c1)-c1[nH]c3ccc([N+](=O)[O-])cc3c1CC(=O)N2	cell-free assay	–	–	0.5 µM	remaining signal	99%
CO[C@@H](C)c1c(Nc2ccc([C@@H](N(C)C(=O)C3CCS(=O)(=O)CC3)C(F)(F)F)cc2)cnc2cc(Cl)nn12	cell-free assay	–	competition with immobilised ligand	1 µM	remaining binding	100%
CC(C)(C)c1nc(-c2cccc(NS(=O)(=O)c3c(F)cccc3F)c2F)c(-c2ccnc(N)n2)s1	enzyme activity	inhibitor	radiometric	1 µM	remaining activity	94%
COc1cccc(CNC(=O)c2nc3scc(COCc4ccc(C(=O)O)cc4)c3c(=O)[nH]2)c1	cell-free assay	–	competition with immobilised ligand	1 µM	remaining binding	56.7%
COc1cc2ncnc(Nc3ccc(Oc4ccccc4)c(C)c3C)c2cc1OC	enzyme activity	inhibitor	–	1 µM	inhibition	1%
Nc1ncnc2occ(-c3ccc(NC(=O)Nc4cc(C(F)(F)F)ccc4F)cc3)c12	cell-free assay	inhibitor	–	20 µM	remaining signal	0.1%
CNC(=O)c1cc(Oc2ccc(NC(=O)Nc3ccc(Cl)c(C(F)(F)F)c3)cc2)ccn1	enzyme activity	inhibitor	–	0.3 µM	inhibition	-1%
O=C1CCc2cc(Nc3cc(OC4CCOCC4)c([N+](=O)[O-])cc3Cl)ccc2N1	cell-free assay	–	competition with immobilised ligand	1 µM	remaining binding	92%
Cc1ccc(C(=O)Nc2ccc(CN3CCN(C)CC3)c(C(F)(F)F)c2)cc1C#Cc1cnc2cccnn12	enzyme activity	inhibitor	–	23.5 nM	remaining activity	94%
O=C(Nc1cnn(-c2csc(C(=O)NC3COC3)c2)c1)Nc1c(F)cccc1Cl	enzyme activity	inhibitor	–	5 µM	remaining activity	100%
CCN(CC)CCNC(=O)c1c(C)[nH]c(/C=C2\C(=O)Nc3ccc(F)cc32)c1C	enzyme activity	inhibitor	–	10 µM	inhibition	6%
Cc1ccc(NC(=O)c2ccc(CN3CCN(C)CC3)cc2)cc1Nc1nc(-c2cccnc2)cs1	cell-free assay	–	–	0.5 µM	remaining signal	97.9%
CNC(=O)Nc1ccc2c(c1)[C@@]1(CC2)OC(=O)N(CC(=O)N(Cc2ccc(F)cc2)[C@@H](C)C(F)(F)F)C1=O	cell-free assay	–	competition with immobilised ligand	1 µM	remaining binding	92%
COc1cc(Nc2c(C#N)cnc3cc(OCCCN4CCN(C)CC4)c(OC)cc23)c(Cl)cc1Cl	cell-free assay	–	–	0.5 µM	remaining signal	100%
Cc1cc(NC(=O)c2cccc3cc(-c4cccc5[nH]nc(N)c45)ccc23)ccc1F	enzyme activity	inhibitor	–	0.1 µM	activity vs control	91%
O=C(O)c1cc(-c2ccc(C3CCNCC3)cc2)c2ccc(-c3ccc(C(F)(F)F)cc3)cc2c1	cell-free assay	–	competition with immobilised ligand	1 µM	remaining binding	100%
COc1cc2c(Nc3ccc(Br)cc3F)ncnc2cc1OCC1CCN(C)CC1	cell-free assay	–	–	0.5 µM	remaining signal	103%
Cc1ccc(NC(=O)c2ccc(C)c(C(F)(F)F)c2)cc1C#Cc1nn(C2CCC(O)CC2)c2ncnc(N)c12 (stereo not drawn)	cell-free assay	–	–	10 µM	remaining signal	109%
